Among the data in ChEMBL document CHEMBL2412990, “Synthesis and pharmacological evaluation of new N-phenylpiperazine derivatives designed as homologues of the antipsychotic lead compound LASSBio-579” (Eur J Med Chem, 2013) are inhibition, Ki and Ratio Ki values, retold here.

Activity calls are given as the source filed them. The rule behind the calls is not given here.

Test [1] deals with Muscarinic acetylcholine receptor (Rattus norvegicus) (UniProt P08482+P08483+P08485+P08911+P10980). Description: Displacement of [3H]-QNB from muscarinic receptor in rat brain cortical membranes at 30 uM after 60 mins by liquid scintillation counting. The class given is cell membranes. The settings on record: Membrane. The gist of the method:
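Cortical membranes, 150 µg protein, with 0.1 nM [3H]-QNB in 50 mM Tris-HCl pH 7.4 at room temperature for 60 min. Non-specific binding was defined with atropine sulfate. Samples were diluted with cold 5 mM Tris-HCl, vacuum-filtered on glass fibre filters and counted by liquid scintillation.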

The target of test [2] is T1, Adrenergic receptor alpha-2 (Rattus norvegicus, UniProt P22086+P19328+P22909).
T1 sequence (P22086 whole entry): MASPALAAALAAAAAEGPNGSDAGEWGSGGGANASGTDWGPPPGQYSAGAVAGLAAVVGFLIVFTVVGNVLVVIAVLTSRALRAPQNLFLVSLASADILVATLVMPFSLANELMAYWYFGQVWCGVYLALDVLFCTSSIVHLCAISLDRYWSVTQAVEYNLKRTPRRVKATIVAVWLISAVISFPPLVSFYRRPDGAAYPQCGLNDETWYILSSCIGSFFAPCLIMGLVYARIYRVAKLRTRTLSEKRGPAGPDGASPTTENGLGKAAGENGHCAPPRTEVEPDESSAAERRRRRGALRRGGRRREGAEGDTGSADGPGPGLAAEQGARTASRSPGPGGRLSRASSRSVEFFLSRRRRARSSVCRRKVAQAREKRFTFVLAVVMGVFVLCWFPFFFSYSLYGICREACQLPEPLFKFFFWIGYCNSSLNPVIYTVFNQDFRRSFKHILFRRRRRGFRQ
T1 sequence (P19328 whole entry): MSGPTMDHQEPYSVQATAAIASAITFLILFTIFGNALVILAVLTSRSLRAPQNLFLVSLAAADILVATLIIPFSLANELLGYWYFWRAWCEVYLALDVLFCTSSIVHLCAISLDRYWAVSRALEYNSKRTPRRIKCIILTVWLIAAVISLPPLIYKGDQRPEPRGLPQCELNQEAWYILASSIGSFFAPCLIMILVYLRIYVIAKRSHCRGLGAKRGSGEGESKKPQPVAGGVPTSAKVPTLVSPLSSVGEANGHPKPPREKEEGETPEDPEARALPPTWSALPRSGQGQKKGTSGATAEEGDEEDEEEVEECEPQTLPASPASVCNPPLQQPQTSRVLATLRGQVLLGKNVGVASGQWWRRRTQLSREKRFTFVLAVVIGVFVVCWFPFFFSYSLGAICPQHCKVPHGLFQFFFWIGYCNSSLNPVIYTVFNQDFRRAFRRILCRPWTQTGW
T1 sequence (P22909 whole entry): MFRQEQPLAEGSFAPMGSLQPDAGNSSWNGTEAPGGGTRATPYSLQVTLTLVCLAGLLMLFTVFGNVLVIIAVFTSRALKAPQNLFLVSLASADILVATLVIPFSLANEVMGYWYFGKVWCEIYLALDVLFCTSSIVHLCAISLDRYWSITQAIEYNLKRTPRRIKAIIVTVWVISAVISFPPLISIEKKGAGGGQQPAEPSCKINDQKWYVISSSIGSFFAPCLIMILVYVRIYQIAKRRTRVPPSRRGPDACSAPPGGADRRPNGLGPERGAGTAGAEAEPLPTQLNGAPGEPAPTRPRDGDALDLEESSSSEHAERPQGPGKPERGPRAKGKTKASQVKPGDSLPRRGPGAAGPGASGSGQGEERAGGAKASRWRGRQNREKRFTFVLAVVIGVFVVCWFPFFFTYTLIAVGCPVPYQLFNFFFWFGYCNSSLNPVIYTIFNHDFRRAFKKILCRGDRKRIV
Description: Displacement of [3H]-RX821002 from alpha2 adrenoreceptor in rat brain cortical membranes after 45 mins by liquid scintillation counting. Format: cell membranes, Membrane.

Test [3] addresses T2, 5-hydroxytryptamine receptor 2C (Homo sapiens, UniProt P28335).
T2 sequence (P28335 whole entry): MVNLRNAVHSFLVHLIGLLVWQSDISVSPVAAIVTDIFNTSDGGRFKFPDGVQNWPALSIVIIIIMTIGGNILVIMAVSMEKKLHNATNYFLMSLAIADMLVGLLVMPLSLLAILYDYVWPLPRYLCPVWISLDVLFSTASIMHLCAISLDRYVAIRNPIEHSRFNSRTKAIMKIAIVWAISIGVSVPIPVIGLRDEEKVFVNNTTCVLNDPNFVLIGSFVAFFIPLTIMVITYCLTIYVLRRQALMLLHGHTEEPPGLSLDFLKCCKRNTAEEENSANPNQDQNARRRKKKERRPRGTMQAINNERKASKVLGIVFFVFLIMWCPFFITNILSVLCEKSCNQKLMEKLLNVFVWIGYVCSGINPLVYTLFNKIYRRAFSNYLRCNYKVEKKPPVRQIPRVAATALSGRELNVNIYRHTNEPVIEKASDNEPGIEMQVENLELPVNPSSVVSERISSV
Description: Displacement of [3H]-mesulergine from human 5HT2C receptor after 60 mins by liquid scintillation counting.

Another test addresses D(2) dopamine receptor (Rattus norvegicus, UniProt P61169). Nature of the test: Displacement of [3H]-YM-09151-2 from D2 receptor in rat brain striatal membranes after 60 mins by liquid scintillation counting. The class given is cell membranes, Membrane.
Test [4] has as its target Dopamine D2 receptor and Serotonin 2a receptor (D2 and 5HT2a) (Rattus norvegicus) (UniProt P61169+P14842). Description: Selectivity ratio of Ki for dopamine D2 receptor in rat brain striatal membranes to Ki for 5HT2A receptor in rat brain cortical membranes. Format: cell membranes. Conditions: Membrane.
Test [5] concerns the target T3, 5-hydroxytryptamine receptor 1A (Rattus norvegicus) (UniProt P19327).
T3 sequence (whole entry): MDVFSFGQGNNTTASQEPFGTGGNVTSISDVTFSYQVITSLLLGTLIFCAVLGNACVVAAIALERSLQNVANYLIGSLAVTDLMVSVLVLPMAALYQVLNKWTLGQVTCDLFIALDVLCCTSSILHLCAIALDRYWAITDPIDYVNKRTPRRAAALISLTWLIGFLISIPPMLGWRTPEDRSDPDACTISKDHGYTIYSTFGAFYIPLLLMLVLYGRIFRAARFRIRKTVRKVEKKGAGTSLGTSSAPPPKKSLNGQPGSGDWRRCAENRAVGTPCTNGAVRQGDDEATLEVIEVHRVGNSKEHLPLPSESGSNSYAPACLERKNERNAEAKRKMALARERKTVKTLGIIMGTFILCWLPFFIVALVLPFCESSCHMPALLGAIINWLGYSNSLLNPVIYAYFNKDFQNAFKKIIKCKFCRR
Description: Partial agonist activity at 5HT1A receptor in rat brain hippocampal membranes assessed as inhibition of [3H]-8-OH-DPAT binding to receptor after 15 mins by competition assay. The class given is cell membranes. The essentials:
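Hippocampal membranes, 40 µg protein, incubated with 1 nM [3H]-8-OH-DPAT at 37 °C for 15 min under yellow light. Buffer was 50 mM Tris-HCl pH 7.4 with 1 mM CaCl2, 1 mM MnCl2 and pargyline. Non-specific binding was defined with 5-HT. Filters were soaked in 0.5% polyethyleneimine. IC50 came from nonlinear regression fitted with one or two sites. Ki by Cheng-Prusoff, using Kd from saturation experiments.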

Chain of D(2) dopamine receptor (P61169 whole entry): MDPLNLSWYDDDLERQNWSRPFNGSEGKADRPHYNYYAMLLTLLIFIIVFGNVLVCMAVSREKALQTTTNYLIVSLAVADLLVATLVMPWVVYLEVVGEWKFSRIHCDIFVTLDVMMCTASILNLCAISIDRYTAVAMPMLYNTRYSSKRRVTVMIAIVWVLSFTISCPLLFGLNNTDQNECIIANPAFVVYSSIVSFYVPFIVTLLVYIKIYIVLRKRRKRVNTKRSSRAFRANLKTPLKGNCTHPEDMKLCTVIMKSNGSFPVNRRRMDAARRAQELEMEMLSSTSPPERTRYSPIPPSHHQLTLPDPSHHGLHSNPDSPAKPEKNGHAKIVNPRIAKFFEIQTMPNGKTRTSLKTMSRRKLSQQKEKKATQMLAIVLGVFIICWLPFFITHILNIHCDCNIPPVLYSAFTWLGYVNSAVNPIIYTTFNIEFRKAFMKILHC
Chain of Dopamine D2 receptor and Serotonin 2a receptor (D2 and 5HT2a) (Rattus norvegicus) (P14842 whole entry, looked up): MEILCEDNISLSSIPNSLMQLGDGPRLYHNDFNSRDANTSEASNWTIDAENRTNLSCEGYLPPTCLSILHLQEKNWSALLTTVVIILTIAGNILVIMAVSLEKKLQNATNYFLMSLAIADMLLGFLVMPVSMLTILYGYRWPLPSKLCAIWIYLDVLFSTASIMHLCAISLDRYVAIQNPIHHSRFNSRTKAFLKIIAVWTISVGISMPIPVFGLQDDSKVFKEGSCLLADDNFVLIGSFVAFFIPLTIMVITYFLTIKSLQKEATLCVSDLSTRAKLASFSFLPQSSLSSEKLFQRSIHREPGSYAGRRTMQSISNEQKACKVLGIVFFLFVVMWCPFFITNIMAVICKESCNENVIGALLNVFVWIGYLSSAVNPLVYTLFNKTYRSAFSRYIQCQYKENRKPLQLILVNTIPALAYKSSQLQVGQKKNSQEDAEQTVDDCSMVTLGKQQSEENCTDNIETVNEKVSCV
Chain of Dopamine D2 receptor and Serotonin 2a receptor (D2 and 5HT2a) (Rattus norvegicus) (P61169 whole entry, looked up): as the sequence (P61169 whole entry) above

In turn, `Clc1ccc(-n2cc(CCCN3CCN(c4ccccc4)CC3)cn2)cc1` yielded an inhibition in test [1] of 39%. For the same compound, the Ki was 1600 nM in test [2], 5100 nM in test [3] and 680 nM at D(2) dopamine receptor.

`Clc1ccc(-n2cc(COCCN3CCN(c4ccccc4)CC3)cn2)cc1`: the inhibition in test [1] was determined as 11%. For the same compound, the results for the inhibitory constant (Ki) (in test [2]; in test [3]; on D(2) dopamine receptor) were 2100 nM, 8100 nM and 1900 nM, respectively.

In test [1], `Clc1ccc(-n2cc(COCCCN3CCN(c4ccccc4)CC3)cn2)cc1` had an inhibition of 28%. Besides, the Ki in test [2] was determined as 2800 nM; in test [3], 2800 nM; at D(2) dopamine receptor, 790 nM.

In the case of `Clc1ccc(-n2cc(CCCCCN3CCN(c4ccccc4)CC3)cn2)cc1`, the inhibition in test [1] turned out to be 26%. For the same compound, the Ki in test [2] stood at 1400 nM; in test [3] it was 7800 nM; at D(2) dopamine receptor, 490 nM.

Take `Clc1ccc(-n2cc(CCCCN3CCN(c4ccccc4)CC3)cn2)cc1`: the Ratio Ki in test [4] was 0.4. Moreover, the inhibition result in test [5] was “Active”. In addition, the inhibition in test [1] amounted to 2%. In addition, the values for the Ki (in test [2]; in test [3]; at D(2) dopamine receptor) were 610 nM, 5900 nM and 250 nM, respectively.

Take `Clc1ccc(-n2cc(CN3CCN(c4ccccc4)CC3)cn2)cc1`: the Ratio Ki in test [4] is 0.056. The compound also gave an inhibition in test [1] of 22%. Also, the values for the Ki (in test [2]; in test [3]; on D(2) dopamine receptor) were 2500 nM, 8630 nM and 390 nM, respectively.
